According to article PMC2151622 (The Journal of General Physiology, 2007):
Where a chain is given by its changes, count along the chain named.

Columns and labels:
Type in all cases: cell-based, rabbit
D444C-EAAC1 [1] = target: T1, D444C-EAAC1 (Oryctolagus cuniculus, UniProt P31597, D444C); assay: Blockade of sodium-dependent transient currents; conditions: D444C; for Decay time of transient currents blocked: 10 mM compound, at −100 mV; for IC50: read-out: IC50 for substrates/blockers of charge movements, Xenopus oocytes, mean ± SEM
T1 sequence (P31597 1-524 D444C): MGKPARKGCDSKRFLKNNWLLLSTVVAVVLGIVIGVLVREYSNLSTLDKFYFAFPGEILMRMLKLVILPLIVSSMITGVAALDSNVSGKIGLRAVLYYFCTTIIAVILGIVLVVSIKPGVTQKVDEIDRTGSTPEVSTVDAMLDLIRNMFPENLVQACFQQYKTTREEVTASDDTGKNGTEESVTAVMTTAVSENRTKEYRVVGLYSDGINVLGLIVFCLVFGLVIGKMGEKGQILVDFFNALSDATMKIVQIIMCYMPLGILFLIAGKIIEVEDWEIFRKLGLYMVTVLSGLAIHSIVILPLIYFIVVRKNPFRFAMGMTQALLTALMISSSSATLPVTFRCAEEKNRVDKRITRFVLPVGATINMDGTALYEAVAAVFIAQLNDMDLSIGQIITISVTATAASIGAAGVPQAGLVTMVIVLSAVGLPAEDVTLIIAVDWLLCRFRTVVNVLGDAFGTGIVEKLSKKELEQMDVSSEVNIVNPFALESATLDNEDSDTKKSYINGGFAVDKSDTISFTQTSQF
Summary of the method: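 Steps from −25 mV to −100…+40 mV. Transients taken as current without minus current with compound. Charge is the sum of integrals at −100 and +40 mV, normalised to 10 mM of the same compound. IC50 from a generalized Hill fit; decay from a first-order exponential; 3–10 oocytes.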

D444E-EAAC1 [2] = target: T2, D444E-EAAC1 (Oryctolagus cuniculus, UniProt P31597, D444E); assay: Blockade of sodium-dependent transient currents; conditions: for Decay time of transient currents blocked: at +80 mV; for IC50: read-out: IC50 for substrates/blockers of charge movements, Xenopus oocytes, mean ± SEM
T2 sequence (P31597 1-524 D444E): T1 sequence (P31597 1-524 D444C) with C444E
Summary of the method: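 Oocytes expressing the mutant were voltage clamped in ND96 (pH 7.5, HEPES) and stepped from −25 mV. Transients are buffer current minus buffer-plus-compound current. Charge is the sum of current–time integrals at −100 and +80 mV, normalised to 1 mM L-aspartate or 15 mM succinate, and fitted to a generalized Hill equation. Decay constants come from a first-order exponential fit; mean ± SEM of 3–10 oocytes.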

D444E-EAAC1 [3] = target: T2, D444E-EAAC1; assay: Substrate-induced steady-state transport currents in oocytes expressing D444E; conditions: 2 mM L-aspartate, other concentrations not given
D444N mutant EAAC1 = target: T3, D444N mutant EAAC1 (Oryctolagus cuniculus, UniProt P31597, D444N); assay: Blockade of transient currents; conditions: D444N; for IC50: read-out: IC50 for substrates/blockers of charge movements, Xenopus oocytes, mean ± SEM
T3 sequence (P31597 1-524 D444N): T1 sequence (P31597 1-524 D444C) with C444N

D444C-EAAC1 [4] = target: T1, D444C-EAAC1; assay: Substrate-induced steady-state transport currents in oocytes expressing D444C; conditions: 2 mM L-aspartate (Fig. 1 C), other concentrations not given
D444E mutant EAAC1 = target: T4, D444E mutant EAAC1 (Oryctolagus cuniculus, UniProt P31597, D444E)
T4 sequence (P31597 1-524 D444E): T1 sequence (P31597 1-524 D444C) with C444E

D444C mutant EAAC1 = target: T5, D444C mutant EAAC1 (Oryctolagus cuniculus, UniProt P31597, D444C)
T5 sequence (P31597 1-524 D444C): T1 sequence (P31597 1-524 D444C)

WT-EAAC1 = target: T6, WT-EAAC1 (Oryctolagus cuniculus, UniProt P31597); assay: Substrate-induced steady-state transport currents in oocytes expressing WT; conditions: 2 mM
T6 sequence (P31597 1-524): T1 sequence (P31597 1-524 D444C) with C444D

| Structure (SMILES) | Decay time of transient currents blocked (D444C-EAAC1 [1]) | IC50 (D444C-EAAC1 [1]) | Decay time of transient currents blocked (D444E-EAAC1 [2]; 10 mM compound) | IC50 (D444E-EAAC1 [2]) | Induction of steady-state transport currents (D444E-EAAC1 [3]) | IC50 (D444N mutant EAAC1) | Suppression of the transient currents (D444E-EAAC1 [2]; 2 mM) | Decay time of transient currents blocked (D444E-EAAC1 [2]; 15 mM succinate) | Inhibition of the transient currents, concentration dependence (D444E-EAAC1 [2]; up to 15 mM) | Induction of steady-state transport currents (D444C-EAAC1 [4]) | Inhibition of D-[3H]-aspartate uptake (D444E mutant EAAC1) | Inhibition of D-[3H]-aspartate uptake (D444C mutant EAAC1) | Induction of steady-state transport currents (WT-EAAC1) | Inhibition of the transient currents (D444N mutant EAAC1; 10 mM succinate) |
| --- | --- | --- | --- | --- | --- | --- | --- | --- | --- | --- | --- | --- | --- | --- |
| N[C@@H](CC(=O)O)C(=O)O [L-Aspartate, L-aspartate] | 19.3 ± 1 ms | 12 ± 2 µM | 10.6 ± 1 ms | 9 ± 1 µM | not observed | 295 ± 45 µM | – | – | – | – | – | – | – | – |
| O=C(O)CCC(=O)O [Succinate, succinate] | 15.7 ± 1.1 ms | 840 ± 70 µM | – | > 6000 µM | – | > 10000 µM | only slightly suppressed | 5.1 ± 0.7 ms | saturation was not reached | unable to induce steady-state currents | much less sensitive | fully inhibited | No steady-state transport currents | no inhibition was observed |
